Drawing on ChEMBL document CHEMBL1124934, “Synthesis and structure-activity relationships of dynorphin A-(1-8) amide analogues” (J Med Chem, 1990), this text covers ED50, IC50 and Ki for three compounds.

Test [1] is filed under the species Mus musculus. Kind of test: animal or person. The following applies: iv.
Test [2] concerns Mus musculus. Kind of test: Evaluated for analgesic effect using mouse tail-pinch test after intravenous administration; 9.61-14.34. The class given is functional. The essentials:
(§1)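 Mice, intravenous dosing, tail-pinch analgesia test. Four doses per compound, each dose tested on at least eight animals, giving ED50 in mg/kg.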

The target in test [3] is T1, Mu-type opioid receptor (Cavia porcellus, UniProt P97266). Briefly: Evaluated for inhibitory activity against Opioid receptor mu 1 of guinea pig ileum (GPI). In kind it is tissue-based.
Test [4] concerns the target Delta-type opioid receptor (Mus musculus, UniProt P32300). Kind of test: Evaluated for inhibitory activity against Opioid receptor delta 1 of mouse vas deferens (MVD). The class given is tissue-based.
Test [5] addresses T1, Mu-type opioid receptor. Kind of test: Binding affinities against Opioid receptor mu 1 of guinea pig brain membrane using [3H]DAGO as the radioligand using competition binding assays. The essentials: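 μ-site competition binding on crude P2 membranes from male Hartley guinea pig brain (1 g original wet weight/20 mL, 50 mM Tris-HCl pH 7.6) with 5 nM [3H]DAGO and varied competitor, 60 min at 25 °C. GF/B filtration (1% polyethylenimine presoaked), six ice-cold buffer rinses, scintillation counting. Nonspecific binding with 10 μM levallorphan. Mean of five or six determinations ± SEM.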

Test [6] relates to Mus musculus. Briefly: Evaluated for analgesic effect using mouse tail-pinch test after intravenous administration; 2.08-7.27. In kind it is functional. The essentials: as §1

Peptide text beside a SMILES is read from it.

Sequence of Delta-type opioid receptor (P32300 whole entry): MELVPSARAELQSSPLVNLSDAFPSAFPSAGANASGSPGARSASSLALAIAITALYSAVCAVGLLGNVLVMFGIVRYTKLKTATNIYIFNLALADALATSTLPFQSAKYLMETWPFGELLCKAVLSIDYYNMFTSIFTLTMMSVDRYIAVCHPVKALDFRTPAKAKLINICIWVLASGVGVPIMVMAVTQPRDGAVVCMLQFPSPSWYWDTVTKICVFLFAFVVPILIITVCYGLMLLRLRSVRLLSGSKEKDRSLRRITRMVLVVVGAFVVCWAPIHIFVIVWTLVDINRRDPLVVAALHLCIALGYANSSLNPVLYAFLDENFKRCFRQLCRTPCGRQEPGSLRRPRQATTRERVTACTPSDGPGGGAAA
T1 sequence (P97266 whole entry): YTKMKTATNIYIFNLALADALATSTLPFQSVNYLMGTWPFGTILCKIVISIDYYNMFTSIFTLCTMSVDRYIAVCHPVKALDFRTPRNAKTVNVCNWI

For `CN1CC[C@]23c4c5ccc(O)c4O[C@H]2[C@@H](O)C=C[C@H]3[C@H]1C5` [MORPHINE], in the test listed under Mus musculus [1], the ED50 (in general, the dose at which the effect has come halfway, by size or by number of responders) came out at 1.85 mg/kg.
`CC(C)C[C@H](NC(=O)[C@H](CCCN=C(N)N)NC(=O)[C@H](CCCN=C(N)N)NC(=O)[C@H](CC(C)C)NC(=O)[C@H](Cc1ccccc1)NC(=O)CNC(=O)[C@H](C)NC(=O)[C@@H](N)Cc1ccc(O)cc1)C(N)=O` (H-YAGFLRRL-NH2) showed an ED50 in the test on Mus musculus [2] of 11.7 mg/kg. Moreover, the IC50 (as a rule, the point on the concentration scale where inhibition reaches its midpoint) came out at 6.9 nM at Mu-type opioid receptor [3] and 9.1 nM in test [4].
With `CN[C@@H](Cc1ccc(O)cc1)C(=O)NCC(=O)NCC(=O)N[C@H](Cc1ccccc1)C(=O)N[C@@H](CC(C)C)C(=O)N[C@@H](CCCNC(=N)N)C(=O)N[C@@H](CCCNC(=N)N)C(=O)N[C@@H](CC(C)C)C(N)=O`, affinity on Mu-type opioid receptor [5] was put at a Ki of 2.81 nM. The same compound showed an ED50 in the test with Mus musculus [6] of 3.89 mg/kg. This compound yielded an IC50 in test [4] of 5.2 nM.
